# Results collected from several papers.
# Lines come from different studies, so protocols differ.
# Cell line: HepG2
# Effect on: cell growth or viability
Compound,test,setting,measurement,value
CCn1cc(-c2nc(C)no2)c(=O)c2cc(F)c(N3CCCCC3)cc21,ATP luminescence,48 h,EC50,> 40 µM
CCOC(=O)c1ccc(N2C(N)=C(C#N)C3(C(=O)Nc4ccccc43)C(C#N)=C2O)cc1 (stereo not shown),MTT,"12.5 µM, 24 h",viability,37.7%
O=C(CN1C(=O)/C(=C/c2cccc(Cl)c2)SC1=S)Nc1ccccc1,MTT,10 µM,inhibition,10%
COc1ccc(NC(=O)c2c(Nc3ccccc3)sc(C(=O)NN=Cc3ccc(Cl)cc3)c2NC(C)=O)cc1,SRB,"100 µM, 48 h",viability,52.6%
CCOC(=O)c1ccc(-n2c(-c3ccc(C)cc3)cc(-c3ccc(O)cc3)c(C#N)c2=O)cc1,MTT,"50 µM, 24 h",viability,25.6%
COc1ccc(NC(=O)c2c(Nc3ccccc3)sc(C#N)c2NC(=O)CNc2ccc(O)cc2)cc1,SRB,"0.1 µM, 48 h",viability,85.6%
Cc1cc(=O)oc2ccc(-c3cc(-c4ccc(Br)cc4)nc(N)n3)c(O)c12,MTT,"32 µg/mL, 72 h",inhibition,8%
CC(=O)Nc1cccc(-n2c(=O)n(C3CC3)c(=O)c3c(Nc4ccc(I)cc4F)n(C)c(=O)c(C)c32)c1,resazurin,"390 pM, 72 h",viability,103%
O=C(CN1C(=O)/C(=C/c2cccc(O)c2)SC1=S)Nc1ccccc1,MTT,10 µM,inhibition,5.11%
CCn1cc(-c2nc(C)no2)c(=O)c2cc(F)c(N3CCCC(C)C3)cc21 (stereo not shown),ATP luminescence,48 h,EC50,> 40 µM
COc1ccc(NC(=O)c2c(Nc3ccccc3)sc(C#N)c2NC(=O)CNc2ccc([N+](=O)[O-])cc2)cc1,SRB,"1 nM, 48 h",viability,100%
Cc1cc(Nc2ccc(C(=O)N/N=C/c3ccncc3)cc2)c2cccc(O)c2n1,MTT,20 µM,inhibition,47.7%
CC(=O)O[C@H]1C(=O)[C@@]2(C)[C@H]([C@H](OC(=O)c3ccccc3)[C@]3(O)C[C@H](OC(=O)[C@H](O)[C@@H](NC(=O)c4ccccc4)c4ccccc4)C(C)=C1C3(C)C)[C@]1(OC(C)=O)CO[C@@H]1C[C@@H]2O,MTT,,IC50,4.75 µM
Cc1cc(Nc2ccc(C(=O)N/N=C/c3ccc(C)s3)cc2)c2cccc(O)c2n1,MTT,20 µM,inhibition,46.3%
COc1ccc(/C=C2\SC(=S)N(CC(=O)Nc3ccccc3)C2=O)cc1,MTT,10 µM,inhibition,13.6%
Cc1cc(=O)oc2ccc(-c3cc(-c4cccc(Cl)c4)nc(N)n3)c(O)c12,MTT,"2 µg/mL, 72 h",inhibition,0%
CCn1cc(-c2nc(C)no2)c(=O)c2cc(F)c(N3CCC4(CC3)CC4)cc21,ATP luminescence,48 h,EC50,> 40 µM
CN(C)C/C=N/NC(=O)Nc1cc2c(Nc3ccc(F)c(Cl)c3)ncnc2cc1O[C@H]1CCOC1,MTT,72 h,IC50,3.08 µM
COc1ccc(-c2nc3ccc(C)cc3[nH]2)cc1OC,MTT,48 h,IC50,43.6 µM
CCn1cc(-c2nc(C)no2)c(=O)c2cc(F)c(N3CCOCC3)cc21,ATP luminescence,48 h,EC50,> 40 µM
COc1ccc(NC(=O)c2c(Nc3ccccc3)sc(C#N)c2NC(=O)CNc2ccccc2)cc1,SRB,"10 µM, 48 h",viability,90.4%
CCOC(=O)c1ccc(NC(=O)C2=C3C(=Nc4ccccc43)NC2=O)cc1,MTT,"25 µM, 24 h",viability,56.3%
COc1ccc(-c2cc(-c3ccc4oc(=O)cc(C)c4c3O)nc(N)n2)cc1,MTT,"2 µg/mL, 72 h",inhibition,0%
Cc1ccc2nc(-c3ccco3)n(Cc3ccccc3)c2c1,MTT,,IC50,55.5 µM
CC(C)c1ccc(/C=C2\SC(=S)N(CC(=O)Nc3ccccc3)C2=O)cc1,MTT,10 µM,inhibition,17.5%
Cc1cc(=O)oc2ccc(-c3cc(-c4ccccc4)nc(N)n3)c(O)c12,MTT,"2 µg/mL, 72 h",inhibition,0%
Cc1ccc2nc(-c3ccccc3Cl)[nH]c2c1,MTT,48 h,IC50,95.6 µM
O=C(CN1C(=O)/C(=C/c2ccco2)SC1=S)Nc1ccccc1,MTT,10 µM,inhibition,18.6%
Clc1ccc(-c2nc3ccccc3n2Cc2ccccc2)cc1,MTT,,IC50,47.2 µM
COc1ccc(NC(=O)c2c(Nc3ccccc3)sc(C(=O)NN=Cc3ccc(Br)cc3)c2NC(C)=O)cc1,SRB,"1 µM, 48 h",viability,85.2%
O=C(CN1C(=O)/C(=C/c2ccc[nH]2)SC1=S)Nc1ccccc1,MTT,10 µM,inhibition,9.65%
Cc1cc(=O)oc2ccc(-c3cc(-c4cccs4)nc(N)n3)c(O)c12,MTT,"128 µg/mL, 72 h",inhibition,36%
COc1ccc(NC(=O)c2c(Nc3ccccc3)sc(C#N)c2NC(=O)CNc2ccc(Br)cc2)cc1,SRB,"0.1 µM, 48 h",viability,70.4%
Cc1ccc2nc(-c3cccnc3)[nH]c2c1,MTT,48 h,IC50,68.4 µM
CCOC(=O)c1ccc(-n2c(N)c(C#N)c(CC#N)c(C#N)c2=O)cc1,MTT,"1.56 µM, 24 h",viability,100%
CCn1cc(-c2nc(C)no2)c(=O)c2cc(F)c(N3CCC(F)(F)CC3)cc21,ATP luminescence,48 h,EC50,> 40 µM
CCOC(=O)c1ccc(-n2c(C)cc(/C=C/c3ccc(OCC)cc3)c(C#N)c2=O)cc1,MTT,"1.56 µM, 24 h",viability,100%
COc1ccc(NC(=O)c2c(Nc3ccccc3)sc(C(=O)NN=Cc3cc(OC)c(OC)c(OC)c3)c2NC(C)=O)cc1,SRB,"1 nM, 48 h",viability,97.3%
C=CCn1c(-c2ccc([N+](=O)[O-])cc2)nc2ccccc21,MTT,,IC50,36.8 µM
Cc1cc(=O)oc2ccc(-c3cc(-c4ccc(Cl)cc4)nc(N)n3)c(O)c12,MTT,"8 µg/mL, 72 h",inhibition,39%
COc1ccc(NC(=O)c2c(Nc3ccccc3)sc(C(=O)NN=Cc3ccc(C)cc3)c2NC(C)=O)cc1,SRB,"100 µM, 48 h",viability,57.3%
CCOC(=O)c1ccc(-n2c(C)cc(/C=C/c3ccc(OC)cc3)c(C#N)c2=O)cc1,MTT,"100 µM, 24 h",viability,47.4%
COc1cccc(NC(=O)CN2C(=O)/C(=C/c3ccccc3)SC2=S)c1,MTT,10 µM,inhibition,11.8%
Cc1ccc2nc(-c3c4ccccc4cc4ccccc34)[nH]c2c1,MTT,48 h,IC50,21.4 µM
CCn1cc(C(N)=O)c(=O)c2cc(F)c(N3CCC(C)CC3)cc21,ATP luminescence,48 h,EC50,> 40 µM
CCOC(=O)c1ccc(-n2c(C)cc(C)c(C#N)c2=O)cc1,MTT,"25 µM, 24 h",viability,64.7%
